Published values of several laboratories.
Protocols differ between the studies behind these lines.
Target: MAP kinase-activated protein kinase 2 (MAPKAPK2, Homo sapiens, UniProt P49137)

| Compound | assay | setting | endpoint | result |
| --- | --- | --- | --- | --- |
| Oc1cccc(-c2nc(N3CCOCC3)c3oc4ncccc4c3n2)c1 | enzyme activity, inhibitor | 10 µM | remaining activity | 90% |
| C[C@H](c1ccnc(Nc2nc3ccc(-c4cc(N(C)C)ncn4)cc3[nH]2)c1)N1CCN(C(=O)CC(F)(F)F)CC1 | cell-free assay, competition with immobilised ligand | 0.1 µM | remaining binding | 100% |
| Cc1ccc(C(=O)Nc2ccc(CN3CCN(C)CC3)c(C(F)(F)F)c2)cc1C#Cc1cnc2cccnn12 | enzyme activity, inhibitor | 23.5 nM | remaining activity | 100% |
| COc1cc(/C=C/C(=O)CC(=O)/C=C/c2ccc(O)c(OC)c2)ccc1O | enzyme activity, inhibitor | 1 µM | activity vs control | 90% |
| CS(=O)(=O)N1CCCC(NC(=O)[C@H](CCC2CCCCC2)NC(=O)c2ccc(CNc3ncnc4c3nnn4-c3ccccc3)cc2)C1 (stereo partly shown) | cell-free assay, competition with immobilised ligand | 0.1 µM | remaining binding | 100% |
| Cc1ccc(Nc2nccc(N(C)c3ccc4c(C)n(C)nc4c3)n2)cc1S(N)(=O)=O | enzyme activity, inhibitor | 10 µM | inhibition | 11% |
| O=C1Nc2ccc(Cl)cc2C1=Cc1cc(Cl)c(O)c(Cl)c1 | cell-free assay | 0.5 µM | remaining signal | 100% |
| CS(=O)(=O)Nc1cccc(-c2csc(NC(=O)CSc3nc4nccnc4c(=O)n3CCc3ccccc3)n2)c1 | enzyme activity, inhibitor | 10 µM | inhibition | 1% |
| Cc1nc(C2CCN(C(=O)c3ccc(OC(F)(F)F)cc3N)CC2)c2ncc(N3CCN(C)CC3)cc2n1 | cell-free assay, competition with immobilised ligand | 1 µM | remaining binding | 100% |
| O=C(Nc1cnn(-c2csc(C(=O)NC3COC3)c2)c1)Nc1c(F)cccc1Cl | enzyme activity, inhibitor | 5 µM | remaining activity | 99.8% |
| Cc1ccc(NC(=O)c2ccc(C)c(C(F)(F)F)c2)cc1C#Cc1nn(C2CCC(O)CC2)c2ncnc(N)c12 (stereo not shown) | cell-free assay | 10 µM | remaining signal | 104% |
| Cn1nc(C(=O)NCc2ccc(C(=O)O)cc2)cc1-c1ccc2[nH]ccc2c1 | cell-free assay, competition with immobilised ligand | 0.1 µM | remaining binding | 55% |
| CCCS(=O)(=O)Nc1ccc(F)c(C(=O)c2c[nH]c3ncc(-c4ccc(Cl)cc4)cc23)c1F | enzyme activity, inhibitor | 1 µM | inhibition | < 10% |
| C=CC(=O)Nc1cc(Nc2nccc(Nc3cc(Cl)c(F)cc3C(C)(C)O)n2)c(OC)cc1N1CC[C@@H](N(C)C)C1 | enzyme activity, inhibitor | 1 µM | inhibition | 4% |
| CNC(=O)c1cc(Oc2ccc(NC(=O)Nc3ccc(Cl)c(C(F)(F)F)c3)cc2)ccn1 | enzyme activity, inhibitor | 0.3 µM | inhibition | 4% |
| CCS(=O)(=O)c1cc2cc(C[C@@](O)(CC(C)(C)c3ccc(F)cc3C(N)=O)C(F)(F)F)[nH]c2cn1 | cell-free assay, competition with immobilised ligand | 1 µM | remaining binding | 100% |
| CC(C)c1ccc(NC(=O)c2cccs2)c(-c2nc3ccccc3[nH]c2=O)c1 | enzyme activity, inhibitor | 1 µM | activity vs control | 103% |

| Compound | assay | setting | endpoint | result |
| --- | --- | --- | --- | --- |
| CCCOc1ccc(OC)c(F)c1C(=O)c1ccc(C(=O)N[C@@H]2CNC[C@H]2NC(=O)c2ccc3[nH]ncc3c2)cc1 | enzyme activity, inhibitor | 10 µM | remaining activity | 49% |
| COc1cc(Nc2cnc(C#N)c(O[C@H](C)CN(C)C)n2)ncc1-c1cnn(C)c1 | enzyme activity, inhibitor, radiometric | 1 µM | remaining activity | 112% |
| Cc1c(NC(=O)c2cc(C(N)=O)nc3cc(F)ccc23)c(C(F)(F)F)nn1Cc1ccc(C#N)cc1 | cell-free assay, competition with immobilised ligand | 1 µM | remaining binding | 97% |
| Cc1ccc(NC(=O)c2ccc(CN3CCN(C)CC3)cc2)cc1Nc1nc(-c2cccnc2)cs1 | cell-free assay | 0.5 µM | remaining signal | 102% |
| CNc1cccc2cc(C(=O)Nc3ccc(C(=O)O)cc3)c(=O)[nH]c12 | enzyme activity, inhibitor | 10 µM | inhibition | 11% |
| FC(F)c1nc2ccccc2n1-c1nc(N2CCOCC2)nc(N2CCOCC2)n1 | enzyme activity, inhibitor | 10 µM | remaining activity | 91% |
| COc1cc2ncnc(Nc3ccc(Oc4ccccc4)cc3C)c2cc1OC | enzyme activity, inhibitor | 1 µM | inhibition | 4% |
| COc1cc(Nc2c(C#N)cnc3cc(OCCCN4CCN(C)CC4)c(OC)cc23)c(Cl)cc1Cl | cell-free assay | 0.5 µM | remaining signal | 94.7% |
| Cc1cnc(NC2CCOCC2)nc1-n1cnc(C(=O)NC(CN)c2cc(F)cc(Cl)c2)c1 (stereo not shown) | enzyme activity, inhibitor, radiometric | 1 µM | remaining activity | 108% |
| CN(C)C1CCN(CC#Cc2nn(C3CCCC3)c3nc(NCc4ccccc4)ncc23)C1 (stereo not shown) | enzyme activity, inhibitor, FRET | 1 µM | inhibition | -2% |
| CC(C)(C)c1nc(-c2cccc(NS(=O)(=O)c3c(F)cccc3F)c2F)c(-c2ccnc(N)n2)s1 | enzyme activity, inhibitor, radiometric | 1 µM | remaining activity | 69% |
| C[C@H](NC(=O)c1cnc2n1[C@](C)(Cc1ccc(C#N)cc1)C(=O)N2c1cc(Cl)c(F)c(Cl)c1)C(=O)NC1(c2ccccn2)CC1 | cell-free assay, competition with immobilised ligand | 1 µM | remaining binding | 100% |
| FC(F)(F)Oc1cccc(-c2cnc3ccc(-c4ccncc4)nn23)c1 | enzyme activity, inhibitor, radiometric | 5 µM | activity vs control | 96% |
| CCN(CC)CCNC(=O)c1c(C)[nH]c(/C=C2\C(=O)Nc3ccc(F)cc32)c1C | enzyme activity, inhibitor | 10 µM | inhibition | 15% |
| Cc1cc(NC(=O)c2cccc3cc(-c4cccc5[nH]nc(N)c45)ccc23)ccc1F | enzyme activity, inhibitor | 0.1 µM | activity vs control | 95% |
| CCc1ccccc1C(=O)Nc1n[nH]c2c(C)c(F)c(C3C(C#N)=C(C)N(C)C(C)=C3C#N)cc12 | cell-free assay, competition with immobilised ligand | 1 µM | remaining binding | 100% |
| Nc1nc(Nc2ccccc2)sc1C(=O)c1c(F)cccc1F | enzyme activity, inhibitor | 10 µM | remaining activity | 99% |
